Compounds with a hit are over-represented: about 2.1% of the library has one in this group of screens.
FN deposition inh: fibronectin deposition inhibition. AH1F fibroblasts, Alexa488-fibronectin deposition fluorescence, overnight. inhibition, % at 12.6 µM. 350,000 tested, 0.086% active. AID 743247;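 active = mean inhibition across replicates of 30% or more, regardless of how many single replicates reach that level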;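 also: positive control wells lacked labelled fibronectin entirely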
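Material: AH1F fibroblast monolayer depositing Alexa488-labelled fibronectin into matrix / Amount: 10000 AH1F cells per well / Signal: fluorescence 485/525 nm / Medium: DMEM, 2% serum / Compound: single dose, pinned / Incubation: 1 h cell adhesion before compound, then overnight fibronectin incubation / Reagent: Alexa488-FN, 24 nM final / Read-out: inhibition of fibronectin deposition signal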
FGF22 binding: binders of recombinant human FGF22 by thermal shift; 340,000 tested, 1.5% active; Q9HCT0; SYPRO orange fluorescence; percent of sucrose octasulfate shift, DMSO zero; activity (Tm shift, normalised), % at 9.99 µM;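 active = mean Tm shift, scaled 0 neutral to 100 positive control, at about 1.3% or above, every replicate too, limit read from the data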
Target sequence (Q9HCT0 whole entry, looked up): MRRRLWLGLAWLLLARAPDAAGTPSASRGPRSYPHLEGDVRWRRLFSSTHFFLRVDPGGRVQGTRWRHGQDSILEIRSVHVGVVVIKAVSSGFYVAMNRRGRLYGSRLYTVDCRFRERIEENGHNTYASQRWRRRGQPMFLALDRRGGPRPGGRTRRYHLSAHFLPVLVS
ARNT-TACC3 inh: disruptors of human ARNT/TACC3 interaction; Q9Y6A5; AlphaScreen His-ARNT PAS-B/GST-TACC3 binding, luminescence; TACC3 fragment carries E629A point mutation; inhibition, % at 9.99 µM; 390,000 tested, 0.66% active; AID 623870;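 active = mean inhibition of replicates at least 50% and at least half of replicates each reaching 50%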;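 also: 0% = complete ARNT plus TACC3 wells and 100% = ARNT alone without TACC3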
MLL AF4-AF9 inh: inhibitors of human MLL-AF4/AF9 interaction | inhibition, % at 10 µM | AlphaScreen, biotin-AF4 peptide binding to FLAG-AF9 | P42568 | 350,000 tested, 0.47% active;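 active = every replicate reaching a set inhibition limit, whatever the replicate mean, cut at about 25% in these data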;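 also: 0% = plate neutral control median and 100% = total signal loss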
ERp5 block: inhibitors of human ERp5. Q15084. ERp5 insulin aggregation, absorbance 650 nm, 90 min. inhibition, % at 9.99 µM. 350,000 tested, 0.05% active. AID 651711;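 active = mean replicate inhibition above about 25%, with every replicate also reaching it, limit read from the data, passing the limit was not always enough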
Target sequence (Q15084 whole entry, looked up): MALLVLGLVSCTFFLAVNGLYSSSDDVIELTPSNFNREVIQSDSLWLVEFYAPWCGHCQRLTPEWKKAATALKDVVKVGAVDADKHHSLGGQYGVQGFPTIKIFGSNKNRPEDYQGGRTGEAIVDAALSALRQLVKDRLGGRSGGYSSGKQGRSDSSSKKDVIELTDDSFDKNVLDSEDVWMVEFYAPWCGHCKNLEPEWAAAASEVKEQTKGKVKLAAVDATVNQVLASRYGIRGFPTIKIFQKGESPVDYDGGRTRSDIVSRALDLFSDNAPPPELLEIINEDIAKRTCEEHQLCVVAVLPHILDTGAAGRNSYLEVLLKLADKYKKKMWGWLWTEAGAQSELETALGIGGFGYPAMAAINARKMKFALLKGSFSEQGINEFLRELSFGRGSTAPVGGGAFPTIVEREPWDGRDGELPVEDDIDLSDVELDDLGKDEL
PDI inh: blocks human protein disulfide isomerase activity; P07237; PDI insulin aggregation turbidity, A650, 90 min; inhibition, % at 10 µM; 350,000 tested, 0.052% active; AID 588391;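 active = mean inhibition across replicates of 30% or more, whatever share of single replicates reach that level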
The depositor's hits bear a star; nt = no result shown.

SMILES	FN deposition inh	FGF22 binding	ARNT-TACC3 inh	MLL AF4-AF9 inh	ERp5 block	PDI inh
O=C(N/N=C/c1cc([N+](=O)[O-])ccc1O)Nc1ccccc1	0	0	25	0	-2	-1
CN1C(=O)c2cc(NC(=O)c3ccc(F)cc3)ccc2OC[C@H]2O[C@@H](CC(=O)NCC3CCCCC3)CC[C@H]21	-5	0	-8	0	-4	nt
COc1cc(-c2nc3cccc(C)n3c2NCC2CCCO2)ccc1O (stereo not given)	-4	43*	-2	0	-1	-1
O=C(c1ccccc1)c1cc(Cl)ccc1N1C(=O)C=CC1=O	50*	0	3	14	9	2
O=S(=O)(c1cccc2cccnc12)N1CCCc2ccccc21	1	43*	-5	-2	-6	-3
COc1cccc(-c2coc3c(C)c4oc(=O)c(CCC(=O)O)c(C)c4cc23)c1	-3	-1	62*	0	1	-1
CCCCNC(=O)c1onc(CSc2ccc(Cl)cc2)c1C(=O)NCCCC	-12	35*	-3	1	2	0
Cc1c(Cl)cnc(NC(=O)COC(=O)CCC(=O)c2cccs2)c1Cl	2	43*	nt	-11	1	-10
C[C@H](CO)N1C[C@H](C)[C@@H](CN(C)C(=O)Nc2ccc3c(c2)OCO3)Oc2ccc(N(C)C)cc2C1=O	nt	-1	10*	2	3	nt
O=C(CCCCCCCC(=O)c1ccccc1)c1ccccc1	6	44*	nt	-1	1	-3
CO[C@@H]1CN(C)C(=O)c2ccc(NC(=O)C3CCCC3)cc2OC[C@H](C)N(CCC(F)(F)F)C[C@@H]1C	-7	0	1	1	2	nt
Cc1cccc(NC(=O)CNC(=O)COc2cc(F)ccc2[N+](=O)[O-])c1C	nt	43*	-9	-5	6	5
CC1CCCC(NC(=O)CN(C)S(=O)(=O)c2cnc[nH]2)C1C (stereo not given)	-10	43*	-8	1	1	-1
Cc1noc(C)c1S(=O)(=O)Nc1cccc2c1O[C@H](CN(C)C(=O)Nc1ccc(C(F)(F)F)cc1)[C@H](C)CN([C@@H](C)CO)C2=O	nt	0	-5	2	63*	nt
COCc1cc(CN2CCCC2)c(O)c2ncccc12	nt	nt	60*	nt	nt	10
COc1cccc(CN2CCN(C(=O)c3ccc(-c4ccccc4)cc3)CC2)c1OC	32*	0	nt	-1	-2	6
COc1ccc2c3c(n(C)c2c1)[C@H](CO)NCC31CCN(CC2CCCC2)CC1	nt	0	nt	14	1	nt
CO[C@H]1CN(C)C(=O)c2ccc(NS(=O)(=O)CC(F)(F)F)cc2OC[C@H](C)N(Cc2cccnc2)C[C@@H]1C	0	0	-10	-3	4	nt
O=C(C[C@@H]1CC[C@H]2[C@@H](COC[C@H](O)CN2C(=O)c2ccccc2F)O1)N1CCN(c2ccccc2)CC1	2	-1	11	0	-2	nt
Cc1ccc2c(c1)c1nnc(SCC(=O)N3CCCc4ccccc43)nc1n2CC(=O)O	0	0	67*	0	-4	9
COc1cccc(NC(=O)N[C@@H]2C=C[C@H](CC(=O)Nc3ccccc3)O[C@H]2CO)c1	10	0	-8	0	-1	nt
C[C@@H]1CN([C@@H](C)CO)C(=O)Cc2cc(NC(=O)CCCN(C)C)ccc2O[C@@H]1CN(C)S(=O)(=O)c1ccc(Cl)cc1	nt	0	nt	2	2	nt
COc1ccc(CC(=O)NNC(=O)CCC(=O)Nc2cc(C)ccc2C)cc1	6	44*	-7	-14	-3	1
Cc1cc(=O)[nH]c(N2CCCNCC2)n1	nt	nt	-12	nt	-8	-2
NS(=O)(=O)c1cccc(NC(=O)CSc2n[nH]c(-c3ccccc3Br)n2)c1	1	1.9*	2	-1	1	8
SMILES	FN deposition inh	FGF22 binding	ARNT-TACC3 inh	MLL AF4-AF9 inh	ERp5 block	PDI inh
C[C@@H]1CN([C@H](C)CO)C(=O)Cc2cc(NC(=O)C3CC3)ccc2O[C@H]1CN(C)Cc1ccccc1	nt	0	-6	2	3	nt
COc1ccccc1-c1ccc2c(c1)[C@H]1[C@H](CCN1S(=O)(=O)c1ccccc1OC)[C@@H](CO)N2	-36	0	14	nt	nt	nt
COc1ccc(CCNC(=O)COC(=O)/C=C/c2cccs2)cc1	-3	43*	-2	-1	5	-1
CC(=O)Nc1ccc(NC(=O)c2ccc(COc3ccccc3)cc2)cc1	1	0	-5	4	3	-24
COc1cc(OC)cc(C(=O)NCc2cc(C)nc3ccccc23)c1	0	44*	1	-3	-4	-6
O=C(NCCCn1ccnc1)c1ccco1	-1	nt	2	nt	nt	7
Cc1ccc(S(=O)(=O)N(CC(=O)NCC2CCCO2)c2cccc([N+](=O)[O-])c2)cc1 (stereo not given)	4	0	-4	0	-1	-1
CC(=O)NC(C)c1cc(Cl)c2ccccc2c1O (stereo not given)	-4	-1	-8	2	3	13
COc1ccc2cc(CN(Cc3ccco3)C(=S)NCC3CCCO3)c(=O)[nH]c2c1 (stereo not given)	3	0	-3	-6	0	4
COc1ccc(NC(=O)N2CC[C@@H]3[C@@H](CO)N(C)c4ccc(-c5cccc(C(=O)N(C)C)c5)cc4[C@@H]32)cc1	1	0	-12	-3	3	nt
COc1ccc(NC(=O)N(C)C[C@H]2OCc3ccccc3-c3c(n(C)c4ccccc34)C(=O)N([C@@H](C)CO)C[C@@H]2C)cc1	9	0	-7	-1	2	nt
COc1ccc(NC(=O)c2ccc(NC(=O)CN3CCN(c4ccccc4O)CC3)cc2)cc1	-11	43*	nt	4	8	6
C[C@H]1CN([C@@H](C)CO)C(=O)c2cc(-c3ccncc3)cnc2O[C@H]1CN(C)Cc1ccc(F)cc1	-8	0	44*	-3	5	nt
Cc1ccc(C(=O)N2CCN(S(=O)(=O)c3ccc(C)c([N+](=O)[O-])c3)C2)cc1	10	44*	26	-9	-4	-1
CCc1ccc(-n2c(=S)sc3c(=O)[nH]c(SCC(=O)NC4CCCCC4)nc32)cc1	-3	44*	nt	-1	0	14
CCN(CC)S(=O)(=O)c1ccc(NC2=NS(=O)(=O)c3ccccc32)cc1	nt	0	-6	-1	-7	0
C[C@H](CO)N1C[C@H](C)[C@H](CN(C)C(=O)Nc2ccc(F)cc2)Oc2c(NC(=O)c3ccncc3)cccc2C1=O	0	0	nt	-11	-4	nt
CCN(c1ccccc1)S(=O)(=O)c1ccc(OC)c(NC(=O)c2c(C)noc2C)c1	-3	0	nt	-26	27*	1
Cc1ccc(S(=O)(=O)N(C)C[C@@H]2Oc3ccc(NS(=O)(=O)c4ccc(F)cc4)cc3C(=O)N([C@@H](C)CO)C[C@H]2C)cc1	nt	0	4	nt	nt	nt
Cc1ccc(S(=O)(=O)Nc2cccc3c2O[C@H](CN(C)Cc2ccc(C(=O)O)cc2)[C@H](C)CN([C@H](C)CO)C3=O)cc1	nt	0	-4	27*	7	nt
Cc1ccc(S(=O)(=O)Nc2nc(C)c(C(=O)NN)s2)cc1	-14	0	-6	-5	10	0
